Kir21 block = Kir2.1 (mouse) channel inhibition; 0.85% of 310,000 active; P35561; HEK293-Kir2.1, FluxOR thallium flux fluorescence; stronger effect = lower value; B-score at 10 µM; AID 1672;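 active means fluorescence ratio B-score at or below minus 3 SD of library scores, with starting-brightness B-score within 2 SD, cut at about -4.2 in these data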;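 further: channel flux triggered by added potassium and thallium sulfate stimulus; B-score of peak minus minimum fluorescence over baseline after thallium stimulus; more negative B-score means stronger Kir2.1 block with less thallium influx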
KCNQ1 pot = human KCNQ1 channel potentiation or activation; B-score at 10 µM; CHO-K1 KCNQ1, thallium flux FluxOR fluorescence; stronger effect = higher value; 0.35% of 310,000 active;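 active means fluorescence ratio B-score, a plate-corrected score, at least three library SD, with initial intensity B-score within 5 SD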
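Material: CHO-K1 cells stably expressing KCNQ1. Medium: assay buffer for compound exposure, DMSO matched across wells. Reagent: K+/Tl+ depolarizing stimulus. Compound dosing: single-concentration screen. Times: 37 °C overnight plating, 90-min dark dye load, 20-min compound pretreatment. Technique: FluxOR Tl+ flux fluorescence.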
KCNK3 inh = human KCNK3 channel inhibition, primary screen. O14649. CHO-KCNK3 thallium flux, FluxOR fluorescence; stronger effect = lower value. B-score at 10 µM. 0.84% of 340,000 active. AID 602410;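 active means B-score under library mean minus 4 SD, starting fluorescence ratio at most library mean plus 5 SD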;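 further: more negative B-score means stronger inhibition of thallium flux through KCNK3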
hERG rescue = shields human hERG channel from block by proarrhythmic agents | CHO-hERG, FluxOR thallium flux, dofetilide IC70 present | 0.51% of 310,000 active | activation (rescue from dofetilide block), less the hit threshold, % at 10 µM | AID 1511;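 active means activation above the mean of controls blocked by dofetilide plus 5 SD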;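 further: thallium influx through hERG after potassium depolarization seen as dye fluorescence rise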
KCNQ1 block = blocks the human KCNQ1 potassium channel; CHO-K1 KCNQ1, FluxOR thallium flux fluorescence; stronger effect = higher value; B-score at 10 µM; 1.3% of 310,000 active;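 active means compounds whose thallium flux B-score, printed positive for inhibition, exceeds three library SD while starting fluorescence stays within three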;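 further: channel opened by potassium depolarization with thallium stimulus after 20 min compound exposure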
KCNK9 block = inhibitors of human KCNK9 two-pore domain potassium channel. Q9NPC2. HEK293 KCNK9, FluxOR thallium flux fluorescence; stronger effect = lower value. B-score at 10 µM. 1.2% of 310,000 active. AID 488922;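 active means ratio B-score over 3 SD below the library mean, with starting fluorescence within 5 SD of its mean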;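 further: negative B-score means less thallium flux so channel inhibition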
Target sequence (Q9NPC2 whole entry, looked up, the tested form may be a part): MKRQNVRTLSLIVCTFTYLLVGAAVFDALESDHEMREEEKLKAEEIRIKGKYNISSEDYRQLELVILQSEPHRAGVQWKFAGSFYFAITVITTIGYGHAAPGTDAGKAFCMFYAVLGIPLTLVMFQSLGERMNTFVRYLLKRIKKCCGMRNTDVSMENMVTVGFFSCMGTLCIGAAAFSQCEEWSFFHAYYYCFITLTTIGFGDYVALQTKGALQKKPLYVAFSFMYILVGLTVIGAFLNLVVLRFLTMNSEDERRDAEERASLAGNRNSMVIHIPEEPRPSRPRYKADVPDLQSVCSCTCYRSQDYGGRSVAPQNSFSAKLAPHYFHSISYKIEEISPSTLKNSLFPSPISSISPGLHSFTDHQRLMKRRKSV
Numbers stand for hits; i = inactive; nt = no result given. Most compounds without a hit are left out; they make up all but 3.8% or so of the library.

SMILES	Kir21 block	KCNQ1 pot	KCNK3 inh	hERG rescue	KCNQ1 block	KCNK9 block
COc1ccc(-c2noc(CCCC(=O)N3CCN(c4cc(C)ccc4C)CC3)n2)cc1	nt	nt	-8.8	nt	nt	nt
Nc1ccc(S(=O)(=O)c2ccc(NC(=O)c3cccnc3)cc2)cc1	nt	nt	i	nt	nt	nt
CC(=O)CSc1ncnc2sc3c(c12)CCC(C)C3 (stereo not given)	i	33	i	50	i	i
NNC(=O)c1cc2nc(-c3cccs3)cc(C(F)(F)F)n2n1	i	i	i	i	i	i
CCOc1ccc(-n2cc(C(=O)Nc3cccc(C)n3)c3cc(OC)c(OC)cc3c2=O)cc1	i	13	i	i	i	i
COc1ccccc1C(=O)Nc1c(C(=O)N2CCN(C)CC2)oc2ccccc12	i	i	i	i	i	i
CCCCCC[N+](C)(C)CC/C=C1/c2ccccc2Sc2ccc(Cl)cc21	i	i	i	i	i	-7.97
CCC(=O)N(c1nnc(SCC(=O)Nc2ccc(N3CCOCC3)cc2)s1)C1CC1	nt	nt	i	nt	nt	nt
CCCN(C(=O)c1cn(-c2ccccc2)nc1-c1ccc(OC)cc1)C1CCS(=O)(=O)C1 (stereo not given)	i	8	i	i	i	i
CC[n+]1c(/C=C/c2ccc(OC(C)=O)c(OC)c2)ccc2ccccc21	i	i	i	i	i	i
Cc1ccc(C(=O)NC(=S)N(C)C2CCCCC2)cc1Br	i	16	i	i	i	i
Cc1noc(C)c1NC(=O)N(C)C[C@H]1Oc2ccc(NS(=O)(=O)c3cccs3)cc2C(=O)N([C@H](C)CO)C[C@@H]1C	nt	nt	i	nt	nt	nt
Cc1nc(CS(=O)(=O)c2ccc(Cl)cc2)cc(Sc2ccc(Cl)cc2)n1	-4.8	i	i	i	i	-6.6
Cc1ccc(OCC(=O)Nc2ccc3c(c2)C(=O)N(CCC(=O)O)C3=O)cc1	i	i	i	i	i	i
CC(Oc1ccc(Br)cc1Br)C(=O)Nc1cccnc1 (stereo not given)	i	i	i	12	i	i
Cn1c(=O)c2c(nc(N3CCc4ccccc4C3)n2Cc2ccccc2F)n(C)c1=O	i	i	i	i	i	i
N#Cc1cccc(NC(=O)COC(=O)Cn2nc(-c3ccccc3)oc2=O)c1	nt	nt	i	nt	nt	nt
Cn1cc(C(C[N+](=O)[O-])c2ccccc2)c2ccccc21 (stereo not given)	i	i	i	i	i	i
Nc1nsc2ccccc12	-5.1	i	i	i	i	i
S=C(NCc1cccs1)Nc1ccccc1	i	i	i	i	i	i
O=C(COC(=O)c1ccc(S(=O)(=O)N2CCCC2)cc1)Nc1ccccc1	nt	nt	i	nt	nt	nt
COc1cccc(/C=C/C(=O)OCC(=O)Nc2ccc(Cl)cn2)c1	i	i	i	5.8	i	i
COCCn1c(N)c(N(Cc2ccccc2)C(=O)COc2ccccc2F)c(=O)[nH]c1=O	nt	nt	i	nt	nt	nt
O=C(OCN1C(=O)c2ccccc2C1=O)c1cccc(OC(F)F)c1	i	i	i	i	i	i
O=C(Nc1ccc(S(=O)(=O)NC2=NCCCCC2)cc1)c1ccc(Cl)cc1Cl	i	i	i	i	i	i
SMILES	Kir21 block	KCNQ1 pot	KCNK3 inh	hERG rescue	KCNQ1 block	KCNK9 block
CCCOc1ccc(CN(CCC#N)C(=S)NC(=O)c2ccccc2)cc1	i	14	i	59	i	i
CC1CCN(CCCCOc2ccccc2-c2ccccc2)CC1	-9.65	i	i	i	i	i
CCC(C(=O)OCc1csc(CC(=O)Nc2ccccc2C)n1)c1ccccc1 (stereo not given)	nt	nt	i	nt	nt	nt
CC1CCCN(C(=O)c2ccc3c(c2)OCO3)C1 (stereo not given)	i	i	i	i	i	i
COc1cccc(CNCC(O)COc2ccc(C(=O)c3ccccc3)cc2)c1 (stereo not given)	-5.4	i	i	i	i	i
OC(CNC1CCCCCC1)COc1cccc2ccccc12 (stereo not given)	-4.93	i	i	i	i	i
CN1/C(=C\C=O)C(C)(C)c2ccccc21	i	i	i	i	i	i
Cc1cc(/C=N/Nc2nc(N)ncc2[N+](=O)[O-])c(C)n1-c1cccc(C(F)(F)F)c1	i	i	nt	i	i	i
O=C(Nc1cccc(Cl)c1)c1cc(N=Nc2ccc([N+](=O)[O-])cc2Cl)ccc1O	i	i	i	i	7	i
COc1ccc(CCNC(=O)C(C)c2ccc([N+](=O)[O-])cc2)cc1 (stereo not given)	-4.55	i	i	i	i	i
c1ccc2c(c1)CCN(c1ncnc3c1[nH]c1ccccc13)C2	i	i	-8.7	i	11	i
COc1cc(/C=C2/SC(=S)N(CC(=O)O)C2=O)ccc1OCC(=O)Nc1ccc(C)c(C)c1	i	i	i	19	i	i
COC(=O)c1cccc(-c2ccc(/C=N/N3C(=O)C4C5C=CC(C6CC56)C4C3=O)o2)c1 (stereo not given)	i	i	i	i	7	i
S=C(Nc1ccccc1Cl)NC1CCN(Cc2ccccc2)CC1	-6.7	i	i	i	i	i
COc1ccc(NC(=O)CSCC(=O)Nc2ccc(S(=O)(=O)N3CCCCC3)cc2)cc1	i	i	i	i	i	i
O=C1CSC(c2ccccn2)N1c1ccc(Cl)c(Cl)c1 (stereo not given)	i	i	i	i	i	-7.6
Cc1cc(Cl)cc(C)c1OCCNCc1ccccc1	i	i	i	i	i	i
Cc1ccc(C(=O)NCCN2C3=NC[C@H](Cc4ccc(O)cc4)N3C[C@H]2Cc2ccc(O)cc2)cc1Br	i	i	i	i	i	i
C=CCn1c(=O)/c(=C/c2ccc(Cl)cc2)s/c1=C(\C#N)c1nnc2n1CCCCC2	nt	nt	i	nt	nt	nt
CN(CC(=O)Nc1cccc(F)c1)C(=O)c1ccccc1Cc1ccccc1	i	i	i	i	i	i
CCCCn1c(NC(=O)c2ccccc2)c(C#N)c2nc3ccccc3nc21	nt	nt	i	nt	nt	nt
COCCCNCCCCOc1c(Cl)cc(C)cc1Br	-6	i	i	i	i	i
CC(C)COC(=O)NCCCOC(=O)Nc1ccccc1	i	i	i	i	i	i
CCC1=NN2C(=N)/C(=C\c3cccn3-c3ccc(C)c(C)c3)C(=O)N=C2S1	i	i	i	i	i	i
Cc1occc1C(=O)NNC(=S)NC(=O)COc1ccc(Cl)cc1Cl	i	75	i	61.8	i	i
CN1c2ccccc2N(C)C1c1ccc2c(c1)OCO2	i	i	i	i	i	i
COc1cn(-c2ccccc2)nc1C(=O)Nc1ccc(C)cc1Cl	i	i	i	i	i	i

Assay outcomes: PubChem, Johns Hopkins Ion Channel Center
